Test results published in ChEMBL document CHEMBL1141807, “New phenolic and quinone-methide triterpenes from Maytenus amazonica” (J Nat Prod, 1999).
Values after ≈ are worked out from the molar mass of the structure shown.

How the values were obtained:
[1] = test system: P388; assay: Cytotoxicity against mouse P388 ATCC CCL-46 cells; format: functional, cell-based
In short: (§1)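 Lines maintained in log-phase growth in EMEM/neaa with 5% fetal calf serum, 10-2 M sodium bicarbonate, 0.1 g/L penicillin G and 0.1 g/L streptomycin sulfate. P-388 grown as suspension culture; A-549, HT-29 and MEL-28 as monolayers. Compounds dissolved in DMSO–MeOH (1:9). Read-out IC50 in µg/mL.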

[2] = test system: A549; assay: Cytotoxicity against human A549 ATCC CCl-185 cells; format: functional, cell-based; in short: as §1
[3] = test system: HT-29; assay: Cytotoxicity against human HT-29 ATCC HTB-38 cells; format: functional, cell-based; in short: as §1
[4] = Cytotoxicity against human SK MEL28 ATCC HTB-72 cells; format: functional, cell-based; settings: SK-MEL-28; in short: as §1
[5] = molecular target: Aldo-keto reductase family 1 member B1 (Homo sapiens, UniProt P15121); assay: Inhibition of human recombinant aldose reductase
In short: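 Recombinant human aldose reductase, purified by a published method. In vitro inhibition measured by a modified version of that method. Values given as IC50 in µg/mL.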

## Cc1c(O)c(O)cc2c1C(=O)C[C@@H]1[C@@]2(C)CC[C@@]2(C)[C@@H]3C[C@@H](C)C(=O)C[C@]3(C)CC[C@]12C
[1]
  IC50: 5 µg/mL (≈ 11.4 µM)
[2]
  IC50: 5 µg/mL (≈ 11.4 µM)
[3]
  IC50: 10 µg/mL (≈ 22.8 µM)
[4]
  IC50: 10 µg/mL (≈ 22.8 µM)
[5]
  IC50: 57 µM

## C[C@@H]1C[C@@H]2[C@@](C)(CC[C@@]3(C)[C@@]2(C)CC=C2c4cc(O)c(O)c(C=O)c4C=C[C@]23C)CC1=O
[1]
  IC50: 10 µg/mL (≈ 23 µM)
[2]
  IC50: 10 µg/mL (≈ 23 µM)
[3]
  IC50: 10 µg/mL (≈ 23 µM)
[4]
  IC50: 10 µg/mL (≈ 23 µM)
[5]
  IC50: 57.5 µM

## CC1=C(O)C(=O)C=C2C1=C[C@H](O)[C@@H]1[C@@]2(C)CC[C@@]2(C)[C@@H]3C[C@@H](C)C(=O)C[C@]3(C)CC[C@]12C
[1]
  IC50: 5 µg/mL (≈ 11.4 µM)
[2]
  IC50: 5 µg/mL (≈ 11.4 µM)
[3]
  IC50: 5 µg/mL (≈ 11.4 µM)
[4]
  IC50: 5 µg/mL (≈ 11.4 µM)
[5]
  IC50: 57 µM

## CC1=C(O)C(=O)C=C2C1=CC(=O)[C@@H]1[C@@]2(C)CC[C@@]2(C)[C@@H]3C[C@@H](C)C(=O)C[C@]3(C)CC[C@]12C [AMAZOQUINONE]
[1]
  IC50: 2.5 µg/mL (≈ 5.73 µM)
[2]
  IC50: 5 µg/mL (≈ 11.5 µM)
[3]
  IC50: 5 µg/mL (≈ 11.5 µM)
[4]
  IC50: 5 µg/mL (≈ 11.5 µM)
[5]
  IC50: 57.3 µM
